Reference: ChEMBL document CHEMBL1133562, “Pyrazole ligands: structure-affinity/activity relationships and estrogen receptor-alpha-selective agonists” (J Med Chem, 2000)

Key:
[1] = biological target: Estrogen receptor (Homo sapiens) (UniProt Q92731+P03372); test: RBA ratio between ERalpha and ERbeta; assay type: protein assay
[2] = biological target: T1, Estrogen receptor (Homo sapiens) (UniProt P03372); test: Relative binding affinity was determined for Estrogen receptor 1 using 10 nM [3H]-E2 as tracer (estradiol 100%)
T1 sequence (whole entry): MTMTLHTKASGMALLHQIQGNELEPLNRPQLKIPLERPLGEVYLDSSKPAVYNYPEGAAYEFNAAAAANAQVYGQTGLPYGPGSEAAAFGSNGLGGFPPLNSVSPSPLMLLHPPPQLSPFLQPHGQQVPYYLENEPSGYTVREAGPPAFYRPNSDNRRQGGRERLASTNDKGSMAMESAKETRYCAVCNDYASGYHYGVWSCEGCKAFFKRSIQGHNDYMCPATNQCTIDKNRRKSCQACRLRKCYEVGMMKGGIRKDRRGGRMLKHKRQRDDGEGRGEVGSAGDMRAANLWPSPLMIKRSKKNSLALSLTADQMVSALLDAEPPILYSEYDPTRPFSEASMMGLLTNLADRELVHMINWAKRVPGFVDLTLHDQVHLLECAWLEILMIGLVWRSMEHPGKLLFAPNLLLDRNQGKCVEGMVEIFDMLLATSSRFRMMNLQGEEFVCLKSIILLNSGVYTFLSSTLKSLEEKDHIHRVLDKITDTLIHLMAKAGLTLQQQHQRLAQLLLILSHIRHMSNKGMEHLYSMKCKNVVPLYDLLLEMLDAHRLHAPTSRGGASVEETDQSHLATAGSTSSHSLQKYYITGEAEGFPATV
In short: (§1)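 Competitive radiometric binding with purified full-length human ERα or ERβ, 10 nM [3H]estradiol tracer. Receptor–tracer complex adsorbed on hydroxylapatite. Incubation at 0 °C for 18-24 h. RBA expressed relative to estradiol = 100%. Mean of at least 2, typically 3 or more, independent determinations (±SD); coefficient of variation 0.3.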

[3] = biological target: Estrogen receptor beta (Homo sapiens) (UniProt Q92731); test: Relative binding affinity was determined for Estrogen receptor 2 using 10 nM [3H]E2 as tracer (estradiol 100%); in short: as §1
Estrogen receptor beta (Homo sapiens), sequence (Q92731 whole entry): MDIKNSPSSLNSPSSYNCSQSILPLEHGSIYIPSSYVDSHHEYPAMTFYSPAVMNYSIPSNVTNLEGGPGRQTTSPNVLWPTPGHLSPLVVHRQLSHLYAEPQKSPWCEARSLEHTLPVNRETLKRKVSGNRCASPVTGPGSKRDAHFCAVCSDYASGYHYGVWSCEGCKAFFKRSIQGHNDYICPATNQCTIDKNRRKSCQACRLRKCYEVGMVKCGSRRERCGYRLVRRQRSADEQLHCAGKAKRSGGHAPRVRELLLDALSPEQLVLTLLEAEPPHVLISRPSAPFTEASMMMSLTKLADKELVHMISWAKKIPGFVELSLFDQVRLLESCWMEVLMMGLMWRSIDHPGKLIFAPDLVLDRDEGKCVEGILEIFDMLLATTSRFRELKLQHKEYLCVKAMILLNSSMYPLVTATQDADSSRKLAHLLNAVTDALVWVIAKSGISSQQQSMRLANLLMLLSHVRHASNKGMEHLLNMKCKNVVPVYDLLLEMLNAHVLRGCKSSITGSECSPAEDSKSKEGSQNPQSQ

Estrogen receptor (Homo sapiens) (UniProt Q92731+P03372), sequence (Q92731 whole entry, looked up, one chain of several): as the sequence (Q92731 whole entry) above

| Structure (SMILES) | Ratio [1] | RBA [2] | RBA [3] |
| --- | --- | --- | --- |
| CC(C)c1c(-c2ccc(O)cc2)nn(-c2ccccc2)c1-c1ccc(O)cc1 | 6.5 | 5.6 | 0.86 |
| CCc1c(-c2ccccc2)nn(-c2ccc(O)cc2)c1-c1ccc(O)cc1 | 9 | 7 | 0.8 |
| CCc1c(-c2ccccc2)nn(-c2ccccc2)c1-c1ccc(O)cc1 | 0.67 | 0.04 | 0.06 |
| CCc1c(-c2ccc(O)cc2)nn(-c2ccc(O)cc2)c1-c1ccccc1 | 28 | 8.9 | 0.32 |
| CCc1c(-c2ccc(O)cc2)nn(-c2ccccc2)c1-c1ccccc1 | 4.3 | 2.6 | 0.61 |
| CCCc1c(-c2ccc(O)cc2)nn(-c2ccccc2)c1-c1ccc(O)cc1 | 32 | 16.8 | 0.52 |
| CC(C)Cc1c(-c2ccc(O)cc2)nn(-c2ccc(O)cc2)c1-c1ccc(O)cc1 | 84 | 75 | 0.89 |
| Cc1c(-c2ccc(O)cc2)nn(-c2ccccc2)c1-c1ccc(O)cc1 | 2.7 | 0.76 | 0.28 |
| CCc1c(-c2ccc(O)cc2)nn(-c2ccccc2)c1-c1ccc(O)cc1 | 28 | 31 | 1.1 |
| CC(C)Cc1c(-c2ccc(O)cc2)nn(-c2ccccc2)c1-c1ccc(O)cc1 | 40 | 56 | 1.4 |
| CCc1c(-c2ccc(O)cc2)nn(-c2ccc(O)cc2)c1-c1ccc(O)cc1 | 240 | 36 | 0.15 |
| CCCCc1c(-c2ccc(O)cc2)nn(-c2ccc(O)cc2)c1-c1ccc(O)cc1 | 77 | 14 | 0.18 |
| CCCc1c(-c2ccc(O)cc2)nn(-c2ccc(O)cc2)c1-c1ccc(O)cc1 | – | 49 | – |
| CCCCc1c(-c2ccc(O)cc2)nn(-c2ccccc2)c1-c1ccc(O)cc1 | 19 | 8.7 | 0.47 |
| CCc1c(-c2ccccc2)nn(-c2ccc(O)cc2)c1-c1ccccc1 | 2.1 | 3.1 | 1.5 |
